Assay results: ChEMBL document CHEMBL1153989, “Synthesis and antiviral activities of novel acylhydrazone derivatives targeting HIV-1 capsid protein” (Bioorg Med Chem Lett, 2009)

How the values were obtained:
[1] = molecular target: Structural capsid protein (Human immunodeficiency virus 1) (UniProt Q76129); experiment: Binding affinity to HIV1 capsid protein assessed as decrease in assembly rate by turbidity-based ultraviolet spectrophotometry (RVb= 59.2+/-0.3 milliOD/min)
[2] = Cytotoxicity against uninfected human CEM174 cells after 5 days by MTT assay; format: cell-based; conditions: read-out: TC50
How it was run: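 Uninfected CEM174 cells under the antiviral assay conditions (5 days, 37 °C, 5% CO₂, humidified) with compound dilutions. Proliferation read by MTT reduction. TC₅₀ is the concentration inhibiting proliferation by 50%.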

[3] = Therapeutic index, TC50 for human CEM174 cells to EC50 for SIV-induced syncytium; format: cell-based; conditions: read-out: TI
How it was run: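 Index calculated as TC₅₀ (MTT, uninfected CEM174, 5 days) divided by EC₅₀ (inhibition of SIV syncytium formation in CEM174 cells infected with 100 TCID₅₀ per well, 5 days, microscopic scoring).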

[4] = system: Simian immunodeficiency virus; experiment: Antiviral activity against SIV-induced syncytium in human CEM174 cells assessed as inhibition of virus-induced cytopathogenicity after 5 days; format: functional, organism-based; conditions: CEM174, 120 h
How it was run: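 CEM174 cells at 1 × 10⁵ cells/mL, infected with 100 TCID₅₀ SIV per well, with serial compound dilutions; 5 days at 37 °C, 5% CO₂, humidified. Syncytium (giant cell) formation scored by microscope. EC₅₀ is the concentration giving 50% protection against SIV cytopathogenicity. Indinavir at 1 × 10⁻⁶ mol/L served as positive control.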

[5] = molecular target: Structural capsid protein (Human immunodeficiency virus 1) (UniProt Q76129); experiment: Binding affinity to HIV1 capsid protein assessed as assembly rate at 20 uM by turbidity-based ultraviolet spectrophotometry
[6] = molecular target: Structural capsid protein (Human immunodeficiency virus 1) (UniProt Q76129); experiment: Binding affinity to HIV1 capsid protein assessed as assembly rate at 10 uM by turbidity-based ultraviolet spectrophotometry
[7] = molecular target: Structural capsid protein (Human immunodeficiency virus 1) (UniProt Q76129); experiment: Binding affinity to HIV1 capsid protein assessed as assembly rate at 40 uM by turbidity-based ultraviolet spectrophotometry

Sequence of Structural capsid protein (Human immunodeficiency virus 1) (Q76129 as listed by the source): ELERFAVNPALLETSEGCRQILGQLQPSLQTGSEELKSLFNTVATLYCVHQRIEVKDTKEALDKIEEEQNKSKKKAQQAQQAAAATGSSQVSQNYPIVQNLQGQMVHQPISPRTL

Compound | Activity (milli optical density/minute) [1] | CC50 at 120 h [2] | selectivity ratio [3] | EC50 [4] | Activity (milli optical density/minute) [5] | Activity (milli optical density/minute) [6] | Activity (milli optical density/minute) [7]
Cc1ccc(S(=O)(=O)NCC(=O)N/N=C/c2ccccc2)cc1 | 23.1 | 83.5 µM | 55.7 | 1.5 µM | – | – | –
Cc1ccc(/C=N/NC(=O)[C@H](Cc2ccccc2)NS(=O)(=O)c2ccc(C)cc2)cc1 | 46 | > 100 µM | > 10.1 | 9.93 µM | – | – | –
COc1ccc(C(=O)N[C@@H](CO)C(=O)N/N=C/c2ccccc2)cc1 | 21.7 | 45.6 µM | 76 | 0.6 µM | – | – | –
O=[N+]([O-])c1ccc(S(=O)(=O)N2CCC(c3ccccc3)=N2)cc1 | – | > 100 µM | > 192 | 0.52 µM | – | – | –
C/C(=N\NC(=O)[C@H](Cc1ccccc1)NS(=O)(=O)c1ccc(C)cc1)c1cccc2ccccc12 | – | 49.1 µM | 123 | 0.4 µM | – | – | –
Cc1ccc(S(=O)(=O)N[C@@H](Cc2ccccc2)C(=O)NN=C2CCCCC2)cc1 | – | 78.3 µM | 87.6 | 0.89 µM | – | – | –
COc1ccc(C(=O)N[C@@H](Cc2ccccc2)C(=O)N/N=C/c2ccccc2)cc1 | 22.6 | > 100 µM | > 500 | 0.2 µM | – | – | –
O=C(N/N=C/c1ccccc1)c1ccc([N+](=O)[O-])cc1 | – | 29.6 µM | 5.3 | 5.59 µM | – | – | –
O=C(N/N=C/c1ccccc1)[C@H](CO)NS(=O)(=O)c1ccc(Br)cc1 | – | 80.2 µM | 2.2 | 36 µM | – | – | –
C/C(=N\NC(=O)[C@H](Cc1ccccc1)NS(=O)(=O)c1ccc(C)cc1)c1ccccc1 | – | 21.2 µM | 70.7 | 0.3 µM | – | – | –
O=C(N[C@@H](Cc1ccccc1)C(=O)N/N=C/c1ccccc1)c1ccc([N+](=O)[O-])cc1 | – | 18.7 µM | 6.2 | 3 µM | – | – | –
Cc1ccc(S(=O)(=O)N[C@@H](Cc2ccccc2)C(=O)N/N=C/c2ccc(Cl)cc2)cc1 | – | 9.4 µM | 3.4 | 2.8 µM | – | – | –
COc1ccc(C(=O)N/N=C/c2ccccc2)cc1 | – | > 100 µM | > 3.22 | 31.1 µM | – | – | –
Cc1ccc(S(=O)(=O)N/N=C/c2ccccc2)cc1 | – | 31.7 µM | 88.1 | 0.36 µM | – | – | –
O=C(CNC(=O)c1ccc([N+](=O)[O-])cc1)N/N=C/c1ccccc1 | – | > 100 µM | > 97.1 | 1.03 µM | – | – | –
CC(=O)Nc1ccc(S(=O)(=O)N[C@@H](Cc2ccccc2)C(=O)N/N=C/c2ccccc2)cc1 | 20.8 | > 100 µM | > 213 | 0.47 µM | – | – | –
CC(=O)Nc1ccc(S(=O)(=O)N[C@@H](CO)C(=O)N/N=C/c2ccccc2)cc1 | – | > 100 µM | > 75.8 | 1.32 µM | – | – | –
CC(=O)Nc1ccc(S(=O)(=O)N/N=C/c2ccccc2)cc1 | – | 40 µM | 61.5 | 0.65 µM | – | – | –

Compound | Activity (milli optical density/minute) [1] | CC50 at 120 h [2] | selectivity ratio [3] | EC50 [4] | Activity (milli optical density/minute) [5] | Activity (milli optical density/minute) [6] | Activity (milli optical density/minute) [7]
Cc1ccc(S(=O)(=O)N[C@@H](Cc2ccccc2)C(=O)N/N=C/c2ccc([N+](=O)[O-])cc2)cc1 | 31.9 | 9.8 µM | 1.5 | 6.64 µM | – | – | –
O=S(=O)(c1ccc(Br)cc1)N1CCC(c2ccccc2)=N1 | 17.3 | 38.2 µM | 382 | 0.1 µM | – | – | –
Cc1ccc(S(=O)(=O)N[C@@H](Cc2ccccc2)C(=O)N/N=C/c2ccc3c(c2)OCO3)cc1 | 7.9 | > 100 µM | > 588 | 0.17 µM | 7.4 | 13.2 | 2.5
CC(=O)Nc1ccc(S(=O)(=O)NCC(=O)N/N=C/c2ccccc2)cc1 | – | > 100 µM | > 6.6 | 15.1 µM | – | – | –
Cc1ccc(S(=O)(=O)N[C@@H](Cc2ccccc2)C(=O)N/N=C/c2ccco2)cc1 | – | 99.8 µM | 40.6 | 2.46 µM | – | – | –
Cc1ccc(S(=O)(=O)N[C@@H](Cc2ccccc2)C(=O)N/N=C/c2ccccc2F)cc1 | – | > 100 µM | > 22.5 | 4.45 µM | – | – | –
O=C(N/N=C/c1ccccc1)[C@H](Cc1ccccc1)NS(=O)(=O)c1ccc(Br)cc1 | – | > 100 µM | > 6.5 | 15.3 µM | – | – | –
Cc1ccc(S(=O)(=O)N[C@@H](Cc2ccccc2)C(=O)N/N=C/c2ccc(Br)cc2)cc1 | – | 82.5 µM | 15 | 5.49 µM | – | – | –
O=S(=O)(N/N=C/c1ccccc1)c1ccc(Br)cc1 | – | > 100 µM | > 105 | 0.95 µM | – | – | –
O=C(CNS(=O)(=O)c1ccc(Br)cc1)N/N=C/c1ccccc1 | 22.5 | 92.8 µM | 284 | 0.33 µM | – | – | –
Cc1ccc(NC(=O)NCCSCc2ccc(CN(C)C)o2)cc1Cl | 33.4 | – | – | – | – | – | –
Cc1ccc(S(=O)(=O)N[C@@H](CO)C(=O)N/N=C/c2ccccc2)cc1 | 24.4 | 5.19 µM | 3.2 | 1.63 µM | – | – | –
COc1cc(/C=N/NC(=O)[C@H](Cc2ccccc2)NS(=O)(=O)c2ccc(C)cc2)ccc1O | 10.6 | > 100 µM | > 476 | 0.21 µM | 10.9 | 14 | 7.7
Cc1ccc(S(=O)(=O)N[C@@H](Cc2ccccc2)C(=O)N/N=C/c2ccccc2)cc1 | 18.9 | 50 µM | 125 | 0.4 µM | – | – | –
Cc1ccc(S(=O)(=O)N[C@@H](Cc2ccccc2)C(=O)NN=C(c2ccccc2)c2ccccc2)cc1 | – | > 100 µM | > 365 | 0.27 µM | – | – | –
COc1ccc(C(=O)NCC(=O)N/N=C/c2ccccc2)cc1 | 43.5 | 63.8 µM | 31.9 | 2 µM | – | – | –
O=C(N[C@@H](CO)C(=O)N/N=C/c1ccccc1)c1ccc([N+](=O)[O-])cc1 | – | > 100 µM | > 50 | 2 µM | – | – | –
